This is a sample that favours compounds with a hit; in the whole collection about 1.5% have one here.
FLuc act counter: firefly luciferase counter-screen for stimulation assays; activation factor at 10 µM; 200,000 tested, under 10 active; P08659; ATPlite luciferase biochemical, luminescence, 10 min; 0 = ATP-free wells, 1 = DMSO control; AID 1027;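 active = luciferase activation factor, scaled between plate controls, of at least 2 with compound at 10 µM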
Target sequence (P08659 whole entry, looked up): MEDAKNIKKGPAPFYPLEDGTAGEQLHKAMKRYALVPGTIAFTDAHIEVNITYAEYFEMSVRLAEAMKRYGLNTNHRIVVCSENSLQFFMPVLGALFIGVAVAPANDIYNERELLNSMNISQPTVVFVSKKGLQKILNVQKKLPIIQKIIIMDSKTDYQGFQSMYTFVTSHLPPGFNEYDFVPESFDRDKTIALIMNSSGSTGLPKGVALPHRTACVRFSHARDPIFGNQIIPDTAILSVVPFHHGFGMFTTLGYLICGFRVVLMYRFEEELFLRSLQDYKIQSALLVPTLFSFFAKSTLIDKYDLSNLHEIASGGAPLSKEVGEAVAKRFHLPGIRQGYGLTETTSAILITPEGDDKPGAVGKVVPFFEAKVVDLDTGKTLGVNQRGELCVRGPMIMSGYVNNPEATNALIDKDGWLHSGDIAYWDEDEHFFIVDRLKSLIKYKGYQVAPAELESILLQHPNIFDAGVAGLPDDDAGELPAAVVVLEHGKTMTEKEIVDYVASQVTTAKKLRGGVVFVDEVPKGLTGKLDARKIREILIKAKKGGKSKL
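System: luciferase plus luciferin reagent, cell-free; medium: PBS as buffer for the ATP substrate; dosing: test compounds dosed from 2 mM stocks in 100% DMSO; timing: 10 min post-reagent at room temperature; measured by: luminescence measurement of luciferase light output; evaluation: luciferase activation, seen as luminescence increase over controls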
TRAIL sens C8: sensitizes caspase-8 expressing cells to TRAIL. NB7+C8 cells + TRAIL, ATPlite viability luminescence. inhibition (viability loss, TRAIL sensitization), % at 10 µM. hit rate 1% among 360,000. AID 624354;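 active = compounds causing at least 50% loss of cell viability in the single-dose screen, relative to plate controls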
FLuc inh counter: Photinus pyralis luciferase inhibition counter-screen. ATPLite firefly luciferase biochemical luminescence, 10 min. inhibition, % at 10 µM. AID 1006. P08659. hit rate 1.5% among 200,000;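 active = inhibition above about 50% when tested at 10 µM, limit read from the data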
PPC-1+TRAIL kill: PPC-1 cancer cell killing with TRAIL present. PPC-1 cells + TRAIL, ATPLite viability luminescence. cell killing (% activity), % at 4 µM or 5 µM. hit rate 0.41% among 220,000;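 active = cell killing above 50% in the first pass at 4 µM, then a duplicate retest at 5 µM averaging 50% or more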
Large screens that a line does not name were inactive; ! = repeats disagree.

COc1ccc2nc(NC(=O)c3ccoc3C)sc2c1	FLuc inh counter 51
CSc1ccc(/C=C/C(=O)c2ccc(O)cc2)cc1	FLuc inh counter 70
O=C(c1ccc(-c2ccc(Cl)cc2Cl)o1)N1CCOCC1	FLuc inh counter 51
N#CCSc1ccccc1NC(=O)CN1C(=O)C2CC=CCC2C1=O (stereo unspecified)	none (no result: FLuc act counter, FLuc inh counter, PPC-1+TRAIL kill)
CC(=O)Nc1ccc(C(=O)OCC(=O)N2CCC(Cc3ccccc3)CC2)cc1	none (no result: FLuc act counter, FLuc inh counter, PPC-1+TRAIL kill)
Cc1ccccc1CC(=O)Nc1cccnc1	none (no result: FLuc act counter, FLuc inh counter, PPC-1+TRAIL kill)
Cc1cc(C(=O)COC(=O)c2n[nH]c3ccccc23)c(C)n1CC1CCCO1 (stereo unspecified)	TRAIL sens C8 72, FLuc inh counter 92
Cc1cccc(NS(=O)(=O)c2ccc(C)c(C(=O)N(C)C3CCN(C)CC3)c2)c1	none (no result: FLuc act counter, FLuc inh counter, PPC-1+TRAIL kill)
CN1C[C@H]2CON(C)[C@H]2C[C@H]1c1cccc(N2CCOCC2)c1	none (no result: FLuc act counter, FLuc inh counter, PPC-1+TRAIL kill)
Cc1noc(C)c1C(=O)Nc1ccc(N(C)C)cc1	none (no result: FLuc act counter, FLuc inh counter, PPC-1+TRAIL kill)
COC(=O)C(C)Sc1nc2ccsc2c(=O)n1Cc1ccccc1 (stereo unspecified)	none (no result: FLuc act counter, FLuc inh counter, PPC-1+TRAIL kill)
Cc1cccc(NC(=S)NC(=O)c2cccs2)n1	none
CCOC(=O)c1ccc(NC(=O)c2nc[nH]c2C(=O)NCCNC(=O)c2[nH]cnc2C(=O)Nc2ccc(C(=O)OCC)cc2)cc1	TRAIL sens C8 92 (no result: FLuc act counter, FLuc inh counter, PPC-1+TRAIL kill)
COc1ccc(-n2nc(C(=O)NCC(=O)N3CCN(c4ccccc4F)CC3)c3ccccc3c2=O)cc1OC	TRAIL sens C8 53 (no result: FLuc act counter, FLuc inh counter, PPC-1+TRAIL kill)
N#CC1(c2ccc(NC(=O)c3ccccc3)cc2)CCCC1	TRAIL sens C8 54, FLuc inh counter 61
Cn1c(N)c(C(=O)CCl)c(=O)n(Cc2ccccc2)c1=O	TRAIL sens C8 90
Cc1ccc2nc(NC(=S)NC(=O)c3cccs3)sc2c1	TRAIL sens C8 79, FLuc inh counter 90
C[C@H](O)C#Cc1cnc2c(c1)C(=O)N([C@H](C)CO)C[C@@H](C)[C@@H](CN(C)Cc1ccc(-c3ccccc3)cc1)O2	none (no result: FLuc act counter, FLuc inh counter, PPC-1+TRAIL kill)
COc1ccc2nc(NC(=S)NC(=O)c3ccco3)sc2c1	TRAIL sens C8 72, FLuc inh counter 76
Cc1occc1C(=O)N(Cc1nc(-c2ccccc2)no1)C(C)C	none (no result: FLuc act counter, FLuc inh counter, PPC-1+TRAIL kill)
O=C(N/N=C/c1ccc([N+](=O)[O-])cc1)c1cccs1	none (no result: FLuc act counter, FLuc inh counter)
CNC(=O)c1[nH]cnc1C(=O)N[C@@H](Cc1ccccc1)C(=O)OC(C)(C)C	none
CCN1CCN(C2=C(NS(=O)(=O)c3ccccc3)C(=O)c3ccccc3C2=O)CC1	TRAIL sens C8 61 (no result: FLuc act counter, FLuc inh counter, PPC-1+TRAIL kill)
O=C(CSc1nnc(NC(=O)c2ccccc2)s1)NCC1CCCO1 (stereo unspecified)	TRAIL sens C8 56 (no result: FLuc act counter, FLuc inh counter, PPC-1+TRAIL kill)
CC(C)C[C@H](NC(=O)c1nc[nH]c1C(=O)N[C@@H](CCCCNC(=O)OC(C)(C)C)C(=O)OC(C)(C)C)C(=O)OC(C)(C)C	TRAIL sens C8 51 (no result: FLuc act counter, FLuc inh counter)
COc1ccc(-n2nc(C(=O)NCC(=O)N3CCN(C)CC3)c3ccccc3c2=O)cc1OC	none
Cc1ccc2nc(NC(=O)CCCc3nc4ccccc4s3)sc2c1	none
O=C(C#Cc1ccccc1)c1ccccc1	TRAIL sens C8 93 (no result: FLuc act counter, FLuc inh counter, PPC-1+TRAIL kill)
CC(C)(C)OC(=O)NCc1ccc(NC(=O)c2nc[nH]c2C(=O)N[C@@H](Cc2ccccc2)C(=O)OCc2ccccc2)cc1	TRAIL sens C8 83 (no result: FLuc act counter, FLuc inh counter)
COc1ccc(-c2nsc3c(N4CCCC4)ncnc23)cc1	TRAIL sens C8 81, FLuc inh counter 86
CN(C)c1ccc(NC(=O)c2cnsn2)cc1	FLuc inh counter 72
O=C(CSc1nnc(NC(=O)Cc2ccccc2)s1)NCC1CCCO1 (stereo unspecified)	none
Nc1ncnc2c1ncn2[C@@H]1O[C@H](C(=O)N2CCN(Cc3ccccn3)CC2)[C@@H](O)[C@H]1O	none (no result: FLuc act counter, FLuc inh counter, PPC-1+TRAIL kill)
CCOC(=O)c1ccc(Nc2ncnc3nc[nH]c23)cc1	FLuc inh counter 50
CCN1CCN(c2ccc(S(=O)(=O)N3CCOCC3)cc2NC(=O)c2cccc([N+](=O)[O-])c2)CC1	none (no result: FLuc act counter, FLuc inh counter, PPC-1+TRAIL kill)
c1ccc(-c2noc(-c3cccc4ccccc34)n2)nc1	TRAIL sens C8 53, FLuc inh counter 77
CC(=O)c1ccc(NC(=S)N2CCCCCC2)cc1	none
Cc1cc(C(=O)COC(=O)c2cc(O)c3ccccc3c2O)c(C)n1CC1CCCO1 (stereo unspecified)	none
COC(=O)C(Cc1ccccc1)NC(=O)C(CC(C)C)NC(=O)OC(C)(C)C (stereo unspecified)	none
COc1cccc2cc(C(=O)NCCN3CCOCC3)c(=O)oc12	none (no result: FLuc act counter, FLuc inh counter, PPC-1+TRAIL kill)
COc1cccc(C(=O)Nc2nnc(SCC(=O)NC3CCCC3)s2)c1	TRAIL sens C8 57 (no result: FLuc act counter, FLuc inh counter, PPC-1+TRAIL kill)
O=C(CSc1nnc(NC(=O)c2ccccc2)s1)NCc1ccco1	TRAIL sens C8 61 (no result: FLuc act counter, FLuc inh counter, PPC-1+TRAIL kill)
CC(=NNC(=O)C(C)SC(C)C(=O)NN=C(C)c1cccnc1)c1cccnc1 (stereo unspecified)	none (no result: FLuc act counter, FLuc inh counter, PPC-1+TRAIL kill)
CC(=O)Oc1ccc(C(=O)Nc2ccc(C3(C#N)CCCC3)cc2)cc1	none (no result: FLuc act counter, FLuc inh counter, PPC-1+TRAIL kill)
CCCCc1ccc(-c2ccc(C)cc2O)nc1	FLuc inh counter 75
CCN(CC(=O)Nc1ccc(NC(C)=O)cc1)C(=O)CCCc1c[nH]c2ccccc12	none (no result: FLuc act counter, FLuc inh counter, PPC-1+TRAIL kill)
Cc1ccc(-n2nc3ccc(N)cc3n2)cc1	FLuc inh counter 76
